Compound activity as filed in PubChem BioAssay.
This is a sample that favours compounds with a hit; in the whole collection about 1.2% have one here.
Fh CTSL1 inh: Fasciola hepatica cathepsin L1 inhibitors, primary screen, counter-screen for PFM18AAP inhibitor project, biochemical, QFRET, fluorogenic peptide substrate; recombinant F. hepatica cathepsin L1, Z-Leu-Arg-MCA fluorescence; inhibition, % at 5.96 µM; 300,000 compounds, 0.49% hits;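 active = inhibition above the mean of all tested compounds plus 3 SD, set per screening campaign, cut at about 17% in these data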;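 note: 0% = plate median of test compound wells and 100% = 1 µM Z-Phe-Ala-diazomethylketone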
HCV core dimer: inhibitors of HCV core protein dimerization, primary screen, biochemical, TR-FRET, high-throughput | TR-FRET GST/Flag-core106 dimerization, 1536-well | inhibition, % at 5 µM | 300,000 compounds, 0.33% hits | AID 1899, 2009;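 active = inhibition above the mean of all tested compounds plus 3 SD, set per screening campaign, cut at about 45% in these data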
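Assay system: GST-tagged and Flag-tagged HCV core protein residues 1-106 / Times: compound-protein-antibody incubation 4 h at 22.5 °C / Signal: time-resolved FRET, ex 340 nm, em 617 and 671 nm / Evaluation: % inhibition based on acceptor/donor emission ratio / Benchmarks: wells lacking GST-core106 and wells with excess unlabelled core106 / Repeats: singlicate, one well per compound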
ASAP1 GAP inh: inhibitors of human ASAP1 ArfGAP activity, primary screen, biochemical, fluorescence polarization; Arf-GAP with SH3 domain, ANK repeat and PH domain-containing protein 1 (Homo sapiens), …; ASAP1-stimulated ARF1 GTP hydrolysis, GDP FP detection; inhibition, % at 16.5 µM; 360,000 compounds, 0.19% hits; in the data active = inhibition above about 25%;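 note: 0% = vehicle with enzyme and substrate and 100% = no enzyme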
Target sequence (Q9ULH1 325-724 limits assumed): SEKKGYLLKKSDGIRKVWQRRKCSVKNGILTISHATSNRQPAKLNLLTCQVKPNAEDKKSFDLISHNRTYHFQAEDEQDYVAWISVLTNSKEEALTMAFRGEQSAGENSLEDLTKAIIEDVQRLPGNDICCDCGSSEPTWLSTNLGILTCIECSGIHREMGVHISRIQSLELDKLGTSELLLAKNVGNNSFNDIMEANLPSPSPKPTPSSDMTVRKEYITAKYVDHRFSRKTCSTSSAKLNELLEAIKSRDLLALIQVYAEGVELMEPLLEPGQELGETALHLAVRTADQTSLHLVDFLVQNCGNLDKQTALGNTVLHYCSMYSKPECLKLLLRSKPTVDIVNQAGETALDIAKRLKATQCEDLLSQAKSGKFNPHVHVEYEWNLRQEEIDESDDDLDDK
NPR2 activator: human GC-B receptor activators, primary screen, HEK293 GC-B cells, cGMP TR-FRET, EC30 CNP | Atrial natriuretic peptide receptor 2 (Homo sapiens), P20594 | 0% at EC30 CNP, 100% saturating CNP | activation, % at 10 µM | 370,000 compounds, 0.11% hits | AID 1920062, 2024;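 active = activation at 10 µM reaching about 35% in either raw or pattern-adjusted values, limit read from the data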
ARFGAP1 inh: inhibitors of rat ARFGAP1 GAP activity, primary screen, biochemical, fluorescence polarization, GDP tracer. ADP-ribosylation factor GTPase-activating protein 1 (Rattus norvegicus), Q62848. Arfgap1-stimulated ARF1 GTP hydrolysis, GDP FP detection. inhibition, % at 16.5 µM. 360,000 compounds, 0.26% hits;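 active = inhibition above a per-plate limit, mean inhibition of low control wells plus 3 SD, cut at about 25% in these data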;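 note: 0% = DMSO wells with enzyme and 100% = wells lacking Arfgap1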
Target sequence (Q62848 1-136 limits assumed): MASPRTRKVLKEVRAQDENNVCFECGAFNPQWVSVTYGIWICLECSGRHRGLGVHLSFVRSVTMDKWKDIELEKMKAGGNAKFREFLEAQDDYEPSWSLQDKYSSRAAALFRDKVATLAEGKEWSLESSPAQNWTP
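system = rat Arfgap1 catalytic domain, aa 1-136 | technique = FP, GDP Alexa 633 tracer displaced from anti-GDP antibody, 620/688 nm | compound = one concentration, 16.5 µM, DMSO 1.26% | medium = HEPES-based buffer, pH 7.5 | timing = compound-enzyme preincubation 20 min, reaction 120 min, detection 60 min, 25 °C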
GC-A act: GC-A stimulated cGMP production enhancers – HEK293 GC-A cells, cGMP TR-FRET, EC30 ANP, primary screen. 0% at EC30 ANP, 100% saturating ANP. 370,000 compounds, 0.14% hits. AID 1671463, 2021. Atrial natriuretic peptide receptor 1 (Homo sapiens), P16066. activation, % at 10 µM; in the data active = activation above about 40%
Numbers without * were called inactive.

What do the screens show for `CC(C)CCSc1nc(N2CCOCC2)c2c(c1C#N)CC(C)(C)OC2`?
Fh CTSL1 inh: -0.9; HCV core dimer: 3.4; ASAP1 GAP inh: -4.3; NPR2 activator: 42.9*; ARFGAP1 inh: -12.4; GC-A act: 34.9

Results for C=CCn1c(COc2ccccc2)nnc1SCC(=O)c1ccc(OC)cc1 ?
NPR2 activator: -1.8; GC-A act: -2.3

What do the screens show for `COc1ccc(-c2cnc3c(NC=O)cc(-c4ccccc4)cn23)cc1OC`?
ASAP1 GAP inh: 7.3; NPR2 activator: 3.8; ARFGAP1 inh: 13.4; GC-A act: 7.6

What do the screens show for `COc1cccc(NC(=O)CN(C)C(=O)c2cc3c(s2)CCC3)c1`?
Fh CTSL1 inh: 3.2; HCV core dimer: 59.1*; ASAP1 GAP inh: -8.1; NPR2 activator: -2.3; ARFGAP1 inh: -8.1; GC-A act: -2.0

Results for COc1ccc(S(=O)(=O)N2CCOCC2)cc1OC ?
Fh CTSL1 inh: -0.8; HCV core dimer: -8.9; ASAP1 GAP inh: -14.1; NPR2 activator: 3.8; ARFGAP1 inh: -3.3; GC-A act: 2.1

Results for Cc1ccc(SCC(=O)OCC(=O)NCc2cccs2)cc1 ?
Fh CTSL1 inh: -4.2; HCV core dimer: 2.1; ASAP1 GAP inh: 11.4; NPR2 activator: 0.7; ARFGAP1 inh: -3.3; GC-A act: 0.0

What do the screens show for `CC(C)NC[C@H](O)COc1cccc2[nH]ccc12`?
Fh CTSL1 inh: 86.4*; HCV core dimer: -5.9; ASAP1 GAP inh: 2.6; NPR2 activator: 5.1; ARFGAP1 inh: -8.0; GC-A act: 1.0

What do the screens show for `O=C(CCNS(=O)(=O)c1ccc(Cl)cc1)N1CCC2(O)CCCCC2C1` (stereo not given)?
Fh CTSL1 inh: -2.0; HCV core dimer: 0.1; ASAP1 GAP inh: 4.2; NPR2 activator: 0.6; ARFGAP1 inh: -2.3; GC-A act: 2.3

Results for COC(=O)CN(C#N)c1nc(OC)nc(N(C)C)n1 ?
Fh CTSL1 inh: 39.9*; HCV core dimer: -0.3; ASAP1 GAP inh: 6.6; NPR2 activator: 1.9; ARFGAP1 inh: 1.6; GC-A act: 4.4

Results for O=C(COC(=O)c1ccc([N+](=O)[O-])s1)Nc1ccc(Cl)cn1 ?
Fh CTSL1 inh: 44.5*; HCV core dimer: 31.4; ASAP1 GAP inh: 3.1; NPR2 activator: -2.3; ARFGAP1 inh: 0.1; GC-A act: -7.0

What do the screens show for `Cc1ccc2[nH]c3c(c2c1)CN(C(=O)CN(C)CC1OCCO1)CC3`?
Fh CTSL1 inh: 16.8*; HCV core dimer: 1.8; ASAP1 GAP inh: 11.4; NPR2 activator: 2.2; ARFGAP1 inh: 8.4; GC-A act: -7.5

What do the screens show for `CCc1cccc(CC)c1NC(=S)/C(=C(\[O-])c1ccc(Cl)s1)[n+]1ccccc1`?
Fh CTSL1 inh: 34.2*; HCV core dimer: 4.6; ASAP1 GAP inh: 13.4; NPR2 activator: -1.3; ARFGAP1 inh: 3.0; GC-A act: 0.7

What do the screens show for `N#Cc1c(N)n(Cc2ccccc2)c(=O)c2cc([N+](=O)[O-])ccc12`?
Fh CTSL1 inh: -0.3; HCV core dimer: 4.4; ASAP1 GAP inh: 10.0; NPR2 activator: 21.7; ARFGAP1 inh: 1.7; GC-A act: 47.2*

What do the screens show for `O=C(COC(=O)C1CCCCC1C(=O)N1CCc2ccccc21)NCc1ccco1` (stereo not given)?
Fh CTSL1 inh: 1.9; HCV core dimer: 82.8*; ASAP1 GAP inh: -2.7; NPR2 activator: 4.9; ARFGAP1 inh: -4.5; GC-A act: 5.0

How did CS(=O)(=O)c1ccc(Cl)c(NC(=O)C2CC(=O)N(c3ccc4c(c3)OCCO4)C2)c1 (stereo not given) do in these assays?
Fh CTSL1 inh: 1.6; HCV core dimer: 8.6; ASAP1 GAP inh: 3.0; NPR2 activator: 1.7; ARFGAP1 inh: 3.3; GC-A act: -2.6

Results for CCNc1nc(SC)nc(N(C#N)CC(=O)OC)n1 ?
Fh CTSL1 inh: 62.2*; HCV core dimer: 1.5; ASAP1 GAP inh: -2.0; NPR2 activator: -2.4; ARFGAP1 inh: 8.7; GC-A act: 1.2

How did CCC(C)n1c(=N)c(C#N)cc2c(=O)n3cccc(C)c3nc21 (stereo not given) do in these assays?
Fh CTSL1 inh: -0.6; HCV core dimer: -2.8; ASAP1 GAP inh: -3.5; NPR2 activator: -4.2; ARFGAP1 inh: 16.3; GC-A act: 8.7

What do the screens show for `O=C(Nc1ccc(CN2CCOCC2)cc1)c1ccc(Br)o1`?
Fh CTSL1 inh: -5.8; HCV core dimer: -1.4; ASAP1 GAP inh: 7.0; NPR2 activator: -2.5; ARFGAP1 inh: 4.2; GC-A act: -0.1

How did CC(C)CCOc1ccc(C(=O)NCC(c2ccco2)N(C)C)cc1 (stereo not given) do in these assays?
Fh CTSL1 inh: 0.6; HCV core dimer: 10.3; ASAP1 GAP inh: 3.0; NPR2 activator: 3.1; ARFGAP1 inh: -4.6; GC-A act: 5.7

Results for CN(C)C(CNC(=O)c1cc(Br)ccc1Cl)c1ccco1 (stereo not given) ?
Fh CTSL1 inh: 22.4*; HCV core dimer: -8.2; ASAP1 GAP inh: 4.7; NPR2 activator: -3.7; ARFGAP1 inh: 18.7; GC-A act: 1.9

How did Nc1ccc2ccc(O)cc2c1 do in these assays?
ASAP1 GAP inh: 0.2; NPR2 activator: -1.3; ARFGAP1 inh: 10.0; GC-A act: -4.5

What do the screens show for `CC(=O)N1CCN=C1SCc1ccccc1Cl`?
Fh CTSL1 inh: -1.9; HCV core dimer: -2.1; ASAP1 GAP inh: -3.6; NPR2 activator: -9.9; ARFGAP1 inh: -6.2; GC-A act: -1.8

How did CCCOP(=O)(c1ccc(N(C)C)cc1)C(Nc1ccccc1)c1ccc(C)cc1 (stereo not given) do in these assays?
Fh CTSL1 inh: 20.7*; HCV core dimer: 11.4; ASAP1 GAP inh: -5.9; NPR2 activator: -9.5; ARFGAP1 inh: 1.5; GC-A act: -13.5

Results for CC(C)[C@H](NC(=O)C1CC1)C(=O)N1CCC[C@H]1C(=O)NCc1ccccc1 ?
ASAP1 GAP inh: -2.4; NPR2 activator: -3.8; ARFGAP1 inh: -3.9; GC-A act: 3.0

What do the screens show for `COc1ccc(NC(=O)c2csc3c2CCCCC3)c(OC)c1`?
Fh CTSL1 inh: -1.4; HCV core dimer: -0.5; ASAP1 GAP inh: 13.0; NPR2 activator: -3.3; ARFGAP1 inh: -8.3; GC-A act: -4.0

How did CCN(CC)CCNC(=S)Nc1ccc2nc(N3CCN(C)CC3)cc(C)c2c1 do in these assays?
Fh CTSL1 inh: -2.5; HCV core dimer: -1.1; ASAP1 GAP inh: 2.6; NPR2 activator: 0.9; ARFGAP1 inh: 0.7; GC-A act: -2.9
